According to ChEMBL document CHEMBL3769384, “Discovery of Tetrahydropyrazolopyridine as Sphingosine 1-Phosphate Receptor 3 (S1P3)-Sparing S1P1 Agonists Active at Low Oral Doses” (J Med Chem, 2016):

What was measured:
[1] = molecular target: Sphingosine 1-phosphate receptor 3 (Homo sapiens, UniProt Q99500); assay: Agonist activity at human S1P3 receptor expressed in RBL cells by [35S]GTP-gammaS accumulation assay; format: cell-based
How it was run: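 Sucrose-gradient-purified RBL S1P3 membranes (0.44 µg/well) precoupled 30 min on ice to WGA SPA beads with 2 µg/well saponin in HEPES/MgCl2/NaCl buffer pH 7.4. 5 µM GDP final and 0.3 nM [35S]GTPγS final added, then dispensed onto compound in DMSO. Read by scintillation proximity after 3 h at room temperature.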

Cytochrome P450 2D6 = Cytochrome P450 2D6 (Homo sapiens, UniProt P10635); assay: Inhibition of CYP2D6 (unknown origin) coexpressed in Escherichia coli with human NADPH reductase using 4-methylaminomethyl-7-methoyxycoumarin as substrate after 10 mins by fluorescence assay; format: ADME
How it was run: (§1)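 Recombinant CYP co-expressed in E. coli with human NADPH reductase, incubated with an isoform-specific pro-fluorescent substrate and compound (nine concentrations, 0.1-100 µM) plus a 0.2 mM NADPH regenerating system for 10 min at 37°C. Fluorescent metabolite formation was monitored.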

Cytochrome P450 1A2 = molecular target: T1, Cytochrome P450 1A2 (Homo sapiens, UniProt P05177); assay: Inhibition of CYP1A2 (unknown origin) coexpressed in Escherichia coli with human NADPH reductase using ethoxyresorufin as substrate after 10 mins by fluorescence assay; format: ADME; how it was run: as §1
T1 sequence (P05177 whole entry): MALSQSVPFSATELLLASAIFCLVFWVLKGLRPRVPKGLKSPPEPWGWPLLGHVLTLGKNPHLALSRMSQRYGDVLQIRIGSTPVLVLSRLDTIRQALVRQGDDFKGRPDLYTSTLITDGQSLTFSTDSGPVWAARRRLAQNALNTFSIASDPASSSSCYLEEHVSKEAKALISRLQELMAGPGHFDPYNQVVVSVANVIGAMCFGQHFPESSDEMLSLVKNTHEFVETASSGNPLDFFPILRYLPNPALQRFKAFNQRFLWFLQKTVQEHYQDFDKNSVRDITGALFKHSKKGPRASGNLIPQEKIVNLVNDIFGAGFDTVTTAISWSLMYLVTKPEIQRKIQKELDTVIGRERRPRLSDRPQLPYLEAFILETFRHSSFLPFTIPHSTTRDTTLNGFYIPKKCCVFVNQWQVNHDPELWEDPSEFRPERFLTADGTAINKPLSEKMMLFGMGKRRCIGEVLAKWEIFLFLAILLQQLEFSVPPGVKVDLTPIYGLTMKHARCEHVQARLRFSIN

[2] = molecular target: Sphingosine 1-phosphate receptor 1 (Homo sapiens, UniProt P21453); assay: Agonist activity at human S1P1 receptor expressed in CHO-K1 EDG1 cells by beta-arrestin recruitment assay; format: cell-based
How it was run: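 CHO-K1 cells stably expressing beta-arrestin 2 and S1P1 fused to complementing beta-galactosidase fragments; grown to 80% confluency, harvested enzyme-free, resuspended in HEPES/BSA assay buffer pH 7.4. Cells at 1x10^4/well added to compound in DMSO, 90 min at 37°C/5% CO2, then 15 min at room temperature; chemiluminescent detection mix 60 min at room temperature, luminescence read.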

Sphingosine 1-phosphate receptor 3, sequence (Q99500 whole entry): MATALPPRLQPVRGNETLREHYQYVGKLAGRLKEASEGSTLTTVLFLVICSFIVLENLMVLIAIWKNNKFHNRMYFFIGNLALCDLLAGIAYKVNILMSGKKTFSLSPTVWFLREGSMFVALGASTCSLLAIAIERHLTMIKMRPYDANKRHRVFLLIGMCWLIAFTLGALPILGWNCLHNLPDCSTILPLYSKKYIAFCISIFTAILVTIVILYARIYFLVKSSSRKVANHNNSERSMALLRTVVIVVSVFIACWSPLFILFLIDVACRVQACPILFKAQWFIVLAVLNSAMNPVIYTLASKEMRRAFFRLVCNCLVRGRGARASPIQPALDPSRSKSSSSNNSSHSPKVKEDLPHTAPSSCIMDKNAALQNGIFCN
Cytochrome P450 2D6, sequence (P10635 whole entry, canonical isoform): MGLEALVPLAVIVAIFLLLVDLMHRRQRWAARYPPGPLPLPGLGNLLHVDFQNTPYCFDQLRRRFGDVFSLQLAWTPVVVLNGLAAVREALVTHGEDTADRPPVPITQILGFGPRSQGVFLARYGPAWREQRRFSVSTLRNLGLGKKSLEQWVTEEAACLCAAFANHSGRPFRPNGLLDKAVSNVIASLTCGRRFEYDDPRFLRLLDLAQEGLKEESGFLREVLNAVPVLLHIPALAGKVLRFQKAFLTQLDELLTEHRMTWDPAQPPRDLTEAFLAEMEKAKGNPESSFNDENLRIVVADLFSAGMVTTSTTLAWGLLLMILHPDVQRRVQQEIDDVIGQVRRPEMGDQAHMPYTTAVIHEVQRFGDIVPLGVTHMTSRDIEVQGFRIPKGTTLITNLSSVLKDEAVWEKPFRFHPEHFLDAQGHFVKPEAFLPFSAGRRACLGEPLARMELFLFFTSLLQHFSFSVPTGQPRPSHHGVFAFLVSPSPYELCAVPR
Sphingosine 1-phosphate receptor 1, sequence (P21453 whole entry, the tested form may be a part): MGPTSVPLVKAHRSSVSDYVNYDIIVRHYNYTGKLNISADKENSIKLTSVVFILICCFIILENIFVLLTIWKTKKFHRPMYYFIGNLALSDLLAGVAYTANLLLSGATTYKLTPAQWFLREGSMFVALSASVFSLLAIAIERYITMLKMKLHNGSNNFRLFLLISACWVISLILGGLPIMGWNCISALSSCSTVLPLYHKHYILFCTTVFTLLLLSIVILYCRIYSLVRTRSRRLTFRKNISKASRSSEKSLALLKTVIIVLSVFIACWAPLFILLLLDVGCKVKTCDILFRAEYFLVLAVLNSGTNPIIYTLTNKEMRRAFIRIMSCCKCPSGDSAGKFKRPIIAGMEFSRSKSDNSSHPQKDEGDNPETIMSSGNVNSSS

In the case of `Cc1c2c(nn1-c1nnc(-c3ccc(OC(C)C)c(Cl)c3)s1)CCN(CCC(=O)O)C2`, the EC50 [1] is reported as over 31.6 µM, the IC50 (Cytochrome P450 2D6) is reported as over 50 µM and the IC50 (Cytochrome P450 1A2) is reported as over 50 µM. The EC50 [2] was 0.00158 µM.
